Assay [1] is described as follows: inhibitors of TNFa-induced NFkB p65 translocation, primary screen, imaging, HUVEC, MLSMR starter and 10KST1 sets (AID 438;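 active = inhibition above 20% together with a positive visual image hit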;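 note: compound added about 3h40 before a 20 min TNFalpha stimulation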;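 for inhibition: signal is the nuclear over cytoplasmic p65 intensity ratio per well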). To be noted: HUVEC TNFa-induced p65 nuclear translocation; cell count: measured here: nuclei count (cytotoxicity indicator), at 2.08 µM; inhibition: at 2 µM, stronger effect = higher value, 0% TNFa-plus-vehicle, 100% no-TNFa wells.
The nature of assay [2]: endothelial E-selectin expression blockers – imaging, HUVEC, immunofluorescence, MLSMR starter and 10KST1 sets, primary screen (AID 487;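 active = visually confirmed hit in the image check and inhibition above 20%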;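 for inhibition: signal is fraction of cell area covered by stained E-selectin grains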;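 for nuclei count: 100% = median nuclei count of all wells on the same plate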). To be noted: HUVEC TNFalpha-induced E-selectin immunofluorescence imaging, at 2 µM; inhibition: stronger effect = higher value; nuclei count: measured here: cell number, toxicity.
The nature of assay [3]: Primary imaging screen for DUSP6 inhibitors that restore phospho-Erk in transfected HeLa cells, chemical complementation (AID 609;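 active = compounds giving at least 50% inhibition in the cell-based MKP-3 phosphatase rescue imaging test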;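 for inhibition: phospho-Erk level distribution per well compared with pooled transfected vehicle control wells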). To be noted: HeLa MKP-3 transfected, phospho-Erk imaging KS statistic, at 10 µM, cells stimulated with TPA for 15 min.
Assay [4] deals with Dual specificity protein phosphatase 6 (Homo sapiens) (UniProt Q16828). Described as above. The conditions noted are these: HeLa MKP-3 transfected, phospho-Erk imaging KS statistic; at 10 µM; stronger effect = higher value; cells stimulated with TPA for 15 min.
Dual specificity protein phosphatase 6 (Homo sapiens), sequence (Q16828 whole entry, looked up): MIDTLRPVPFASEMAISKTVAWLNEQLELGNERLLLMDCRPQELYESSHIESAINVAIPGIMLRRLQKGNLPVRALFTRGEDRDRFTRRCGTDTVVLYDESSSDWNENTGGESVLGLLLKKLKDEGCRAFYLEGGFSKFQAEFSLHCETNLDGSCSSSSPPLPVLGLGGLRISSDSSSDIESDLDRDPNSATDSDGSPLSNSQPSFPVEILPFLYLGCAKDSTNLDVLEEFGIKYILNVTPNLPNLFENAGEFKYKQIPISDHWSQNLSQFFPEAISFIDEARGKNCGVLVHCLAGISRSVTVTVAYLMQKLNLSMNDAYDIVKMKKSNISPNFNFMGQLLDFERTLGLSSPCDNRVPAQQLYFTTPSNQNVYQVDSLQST
Assay [5] has as its target Voltage-gated potassium channel subunit beta-2 (Rattus norvegicus) (UniProt P62483). Description: inhibitors of rat Kvbeta2 reductase activity – biochemical, NADPH fluorescence, primary screen (AID 622;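 active = fluorescence slope higher than the sample average by over 3 SD, cut at about -0.22 in these data, passing the limit was not always enough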;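 note: slope of raw intensity against log time taken from 70 to 1610 s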). The conditions noted are these: recombinant KvBeta, 4-cyanobenzaldehyde reduction, at 10 µM, stronger effect = higher value.
The target is the same in assay [6]. In words: enhancers of rat Kvbeta2 NADPH turnover – biochemical, NADPH fluorescence, primary screen (AID 623;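 active = NADPH fluorescence slope more negative than the mean of all samples by about 3 SD, 99.7% confidence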;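 note: fluorescence intensity change per second fitted from 20 to 320 s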). To be noted: Recombinant KvBeta, NADPH fluorescence decrease slope, 10 min; at 10 µM; stronger effect = lower value.
The target in assay [7] is Alpha-2C adrenergic receptor (Homo sapiens) (UniProt P18825). In words: compounds altering alpha2C-coupled GIRK flux – cell-based, HEK293 alpha2C/GIRK1/2, thallium flux, primary screen (AID 624;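 active = fluorescence slope after compound addition differing from the mean of all screened samples at 99.7% confidence, in either direction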;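 note: slope of fluorescence ratio to pre-addition baseline per second over 15 to 24 s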). The conditions noted are these: thallium flux BTC fluorescence, at 10 µM, actives lie on both sides.
Alpha-2C adrenergic receptor (Homo sapiens), sequence (P18825 whole entry, looked up): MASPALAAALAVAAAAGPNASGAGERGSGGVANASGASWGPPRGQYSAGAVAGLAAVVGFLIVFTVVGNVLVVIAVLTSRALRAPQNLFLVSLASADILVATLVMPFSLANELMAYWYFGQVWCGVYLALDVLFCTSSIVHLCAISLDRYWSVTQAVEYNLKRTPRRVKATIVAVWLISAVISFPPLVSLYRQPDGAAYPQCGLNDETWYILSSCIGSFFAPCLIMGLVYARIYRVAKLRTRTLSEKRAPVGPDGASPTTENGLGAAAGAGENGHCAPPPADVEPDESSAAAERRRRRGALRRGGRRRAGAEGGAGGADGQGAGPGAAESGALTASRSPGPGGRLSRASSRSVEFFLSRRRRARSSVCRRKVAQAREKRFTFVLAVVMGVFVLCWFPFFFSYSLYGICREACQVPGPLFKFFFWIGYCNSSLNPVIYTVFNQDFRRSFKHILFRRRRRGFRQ
Assay [8] in a line: inhibitors of larval lipid processing in zebrafish, primary screen, whole organism, PED6 fluorescence, gall bladder and intestine (AID 686;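 active = a full or partial loss of lipid-probe fluorescence in the fish gall bladder, intestine or both, judged by eye; inactive = no fluorescence loss, or compound toxic to the fish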;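 note: larvae 5 to 7 days old with five fish per well; signal comes from phospholipase A2 cleavage of quenched PED6 carried via bile; overnight exposure to compound and PED6 before scoring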). To be noted: Zebrafish larvae PED6 lipid processing, fluorescence scoring; screened at 20 µM (by protocol). In outline:
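Test system – live zebrafish larvae aged 5-7 days, whole organism · Buffer or medium – E3 fish medium · Reagent – quenched phospholipase substrate PED6, 100 nM final, ingested by larvae · Doses – 20 µM single dose · Incubation – overnight compound and PED6 incubation · Technique – visual fluorescence microscopy scoring of gall bladder, gut · Read-out basis – visual per-well fluorescence inhibition score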

A short description of assay [9]: loss of swimming-algae plug formation – whole organism, Chlamydomonas reinhardtii, WT vs cilia-less mutant, absorbance, 96-well, primary screen (AID 463189).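 Note: 0% = wild type cc124 cells in DMSO and 100% = ciliumless bld1 mutant cells.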 The conditions noted are these: Chlamydomonas reinhardtii gravitaxis, OD600 absorbance, 2 days; at 10 µM; stronger effect = higher value.
[10] abbreviates: measured here: cell density z-score.
Where [11] appears, read: measured here: nuclear c-Myc green intensity z-score.
Where [12] appears, read: measured here: nuclear pErk red intensity z-score, stronger effect = higher value.

Active and inactive are the calls of the source.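 Rule for the calls, unless noted: active = inhibition at or above 50% relative to wild type and mutant plate controls; inactive = inhibition below 50%.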

Voltage-gated potassium channel subunit beta-2 (Rattus norvegicus), sequence (P62483 whole entry, looked up): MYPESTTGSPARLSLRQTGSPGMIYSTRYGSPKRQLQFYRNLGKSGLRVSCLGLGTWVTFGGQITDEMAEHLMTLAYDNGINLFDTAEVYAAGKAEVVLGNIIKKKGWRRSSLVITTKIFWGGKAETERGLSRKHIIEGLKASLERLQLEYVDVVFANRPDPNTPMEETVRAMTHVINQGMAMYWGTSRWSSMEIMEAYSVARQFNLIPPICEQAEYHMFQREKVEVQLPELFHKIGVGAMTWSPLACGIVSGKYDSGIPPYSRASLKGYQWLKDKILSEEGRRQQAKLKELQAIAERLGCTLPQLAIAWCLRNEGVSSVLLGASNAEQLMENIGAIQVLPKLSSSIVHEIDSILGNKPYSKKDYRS

Regarding `Cc1cc(C)c(NC(=O)OCCN2CCOCC2)c(C)c1`, the cell count in [1] worked out at 581. For the same compound, the inhibition – broadly, the drop in the measured response relative to a control, in per cent – in assay [1] was -17.3% (inactive); in assay [2] it was -82.2% (inactive); in assay [4], 3.56% (inactive); in [9], 19.8% (inactive). The nuclei count in assay [2] was 168%. Moreover, the figures for the z-score in [3] (setting [10]), in assay [3] (setting [11]) and in [3] (setting [12]) were -0.0769, -0.6 and 1.06, respectively. In addition, the fluorescence slope in assay [5] was -0.468 (inactive). The NADPH fluorescence slope in assay [6] was -7.1e-05 (inactive). The slope in [7] is 0.00577 (inactive). For the same compound, the compound was classed as inactive in assay [8].

In the case of `CC1(C)NC(=O)N(CC(O)Cn2nnc3ccccc32)C1=O` (stereo unspecified), the cell count in assay [1] was found to be 372. The inhibition is 3.9% (inactive) in assay [1], -188% (inactive) in assay [2], -7.28% (inactive) in assay [4] and 6.41% (inactive) in [9]. Also, in assay [2], the nuclei count is 122%. Besides, the z-score in [3] (setting [10]) was 0.214; in [3] (setting [11]), 0.212; in assay [3] (setting [12]), 2.03. The fluorescence slope in assay [5] is -0.357 (inactive). Also, in assay [6], the NADPH fluorescence slope was 2.5e-05 (inactive). Also, the slope in assay [7] is 0.0051 (inactive). For the same compound, the call in assay [8] was inactive.

With `CCN(CC)CCNc1nc(-c2ccco2)c2c(c1C#N)CC(C)(C)OC2`, the cell count in assay [1] amounted to 580. The inhibition was -4.5% (inactive) in assay [1], 12.3% (inactive) in [2], 9.82% (inactive) in [4] and 47.8% (inactive) in assay [9]. This compound also had a nuclei count in assay [2] of 110%. Also, the results for the z-score in assay [3] (setting [10]), in assay [3] (setting [11]) and in [3] (setting [12]) were 0.832, 0.195 and 0.416, respectively. In assay [5], the fluorescence slope was -0.379 (inactive). In addition, the NADPH fluorescence slope in [6] is 1.9e-06 (inactive). In addition, in [7], the slope is 0.00425 (inactive). In [8], the compound was called inactive.

As for `CCCOc1ccc(/C(O)=C2/C(=O)C(=O)N(CCCN3CCOCC3)C2c2ccncc2)cc1` (stereo unspecified), in assay [1], the cell count is 398. In addition, the inhibition is -0.5% (inactive) in assay [1], -151% (inactive) in [2], -8.27% (inactive) in assay [4] and 0.312% (inactive) in assay [9]. The compound also registered a nuclei count in assay [2] of 145%. In addition, the z-score in assay [3] (setting [10]) is 0.781; in assay [3] (setting [11]) it was 0.803; in [3] (setting [12]), -0.95. Moreover, the fluorescence slope in assay [5] is -0.341 (inactive). Also, the NADPH fluorescence slope in [6] was -1.2e-05 (inactive). The slope in assay [7] is 0.0051 (inactive). In assay [8], the outcome was inactive.

In the case of `CCOC(=O)CCc1c(C)c(C#N)c2nc3ccccc3n2c1-n1ccnc1C`, the cell count in assay [1] worked out at 583. For the same compound, the inhibition was -0.8% (inactive) in assay [1], -125% (inactive) in [2], 7.93% (inactive) in assay [4] and 21.4% (inactive) in assay [9]. Further, the nuclei count in assay [2] stood at 138%. For the same compound, the z-score in assay [3] (setting [10]) is -0.341; in assay [3] (setting [11]) it was 0.0322; in assay [3] (setting [12]), -0.112. The fluorescence slope in [5] was -0.457 (inactive). The NADPH fluorescence slope in assay [6] is -3.9e-05 (inactive). Moreover, the slope in [7] is 0.00607 (inactive). For the same compound, the compound was classed as inactive in [8].

As to `Cn1nnnc1-c1cc(Br)ccc1NC(=O)c1ccccc1`, the cell count in assay [1] turned out to be 397. The inhibition in assay [1] is -1.8% (inactive); in [2] it was -2.9% (inactive); in [4], -8.27% (inactive); in [9], -4.44% (inactive). Besides, in assay [2], the nuclei count turned out to be 93.6%. In addition, the z-score in assay [3] (setting [10]) was -0.94; in [3] (setting [11]) it was 1.01; in assay [3] (setting [12]), -1.17. In addition, the fluorescence slope in assay [5] is -0.39 (inactive). In [6], the NADPH fluorescence slope was 7.2e-07 (inactive). Also, the slope in assay [7] was 0.00973 (inactive). Also, the compound was called inactive in assay [8].

For `CC1CN(C2CCN(S(=O)(=O)c3ccc4ccccc4c3)CC2)CC(C)O1` (stereo unspecified), in assay [1], the cell count stood at 396. Further, the inhibition is -19.4% (inactive) in assay [1], -273% (inactive) in assay [2], -0.159% (inactive) in assay [4] and 110% (active) in assay [9]. In assay [2], this compound registered a nuclei count of 173%. Besides, the z-score in [3] (setting [10]) is 0.701; in assay [3] (setting [11]), -1.69; in [3] (setting [12]) it was 1.26. Moreover, in [5], the fluorescence slope is -0.389 (inactive). In addition, the NADPH fluorescence slope in assay [6] is -3.5e-05 (inactive). Besides, the slope in [7] is 0.00656 (inactive). Further, the result in [8] was inactive.

`CCOc1cccc(-c2nnc3sc(-c4ccc(C)cc4)nn23)c1`: the cell count in [1] was determined as 588. Moreover, the inhibition is -12% (inactive) in assay [1], -113% (inactive) in assay [2], -9.66% (inactive) in assay [4] and -1.49% (inactive) in [9]. Also, the nuclei count in assay [2] worked out at 166%. In addition, the figures for the z-score in assay [3] (setting [10]), in [3] (setting [11]) and in [3] (setting [12]) were 0.29, -1.67 and 0.863, respectively. The fluorescence slope in assay [5] was -0.458 (inactive). Also, the NADPH fluorescence slope in assay [6] was -0.000137 (inactive). For the same compound, the slope in [7] is 0.00552 (inactive). Moreover, the outcome in [8] was inactive.

With `CC(C)C1Cc2c(sc3c2c(=O)n(Cc2ccccc2)c2nncn32)CO1` (stereo unspecified), the cell count in assay [1] is 557. The inhibition in assay [1] is -4.6% (inactive); in assay [2] it was -2.8% (inactive); in assay [4] it was 9.61% (inactive); in assay [9] it was 8.24% (inactive). Moreover, in assay [2], the nuclei count is 115%. Besides, the results for the z-score in [3] (setting [10]), in [3] (setting [11]) and in assay [3] (setting [12]) were 1.56, 0.421 and -0.614, respectively. The fluorescence slope in assay [5] is -0.481 (inactive). Moreover, the NADPH fluorescence slope in [6] was -0.000346 (inactive). In addition, the slope in assay [7] was 0.00509 (inactive). Besides, the result in assay [8] was inactive.

For the compound `O=C(CN1C(=O)c2ccccc2S1(=O)=O)c1ccccc1`, the cell count in assay [1] came to 567. Further, the inhibition in assay [1] is -7.2% (inactive); in [2], 39.2% (inactive); in assay [4], 7.73% (inactive); in [9], -6.59% (inactive). In addition, the nuclei count in assay [2] was determined as 193%. The z-score in assay [3] (setting [10]) was 0.246; in [3] (setting [11]), 1.04; in assay [3] (setting [12]), -0.287. In addition, in assay [5], the fluorescence slope is -0.511 (inactive). Besides, the NADPH fluorescence slope in assay [6] was -9e-05 (inactive). Further, the slope in [7] was 0.005 (inactive). Further, the outcome in assay [8] was inactive.

For the compound `COc1cccc(C2=CC(c3ccccc3)n3ncnc3N2)c1` (stereo unspecified), the cell count in assay [1] amounted to 565. Moreover, the inhibition is 3.2% (inactive) in [1], 36.2% (inactive) in assay [2], -8.76% (inactive) in assay [4] and 10.9% (inactive) in assay [9]. The nuclei count in [2] worked out at 163%. Besides, the figures for the z-score in assay [3] (setting [10]), in assay [3] (setting [11]) and in [3] (setting [12]) were -0.222, -0.0591 and 0.0878, respectively. In addition, the fluorescence slope in assay [5] is -0.0434 (active). For the same compound, the NADPH fluorescence slope in assay [6] is -2e-07 (inactive). Further, in assay [7], the slope was 0.00478 (inactive). For the same compound, the compound was called inactive in [8].

As for `CC(=O)C(=[N+]=[N-])C(=O)NCc1ccccc1`, the cell count in assay [1] is 474. Also, the inhibition was -11.6% (inactive) in assay [1], -71.5% (inactive) in assay [2], 5.95% (inactive) in assay [4] and 24.1% (inactive) in assay [9]. For the same compound, the nuclei count in [2] came out at 95.4%. Besides, the z-score was 0.378 in assay [3] (setting [10]), -1.15 in assay [3] (setting [11]) and 0.485 in assay [3] (setting [12]). Further, in assay [5], the fluorescence slope is -0.518 (inactive). For the same compound, the NADPH fluorescence slope in assay [6] is -4e-05 (inactive). Further, the slope in [7] is 0.00636 (inactive). Further, the compound was classed as inactive in assay [8].

The record behind these values is PubChem BioAssay.
